hIAP activ: increases human intestinal alkaline phosphatase activity; purified human IAP, CDP-Star luminescence, 30 min; stronger effect = higher value; 1 = vehicle-only enzyme, 0 = enzyme-free background; activation factor at 10 µM; hit rate 0.16% among 330,000; AID 2524;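 active means activation factor of the enzyme at least 2-fold when tested at 20 µM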
Target sequence (P09923 whole entry, looked up): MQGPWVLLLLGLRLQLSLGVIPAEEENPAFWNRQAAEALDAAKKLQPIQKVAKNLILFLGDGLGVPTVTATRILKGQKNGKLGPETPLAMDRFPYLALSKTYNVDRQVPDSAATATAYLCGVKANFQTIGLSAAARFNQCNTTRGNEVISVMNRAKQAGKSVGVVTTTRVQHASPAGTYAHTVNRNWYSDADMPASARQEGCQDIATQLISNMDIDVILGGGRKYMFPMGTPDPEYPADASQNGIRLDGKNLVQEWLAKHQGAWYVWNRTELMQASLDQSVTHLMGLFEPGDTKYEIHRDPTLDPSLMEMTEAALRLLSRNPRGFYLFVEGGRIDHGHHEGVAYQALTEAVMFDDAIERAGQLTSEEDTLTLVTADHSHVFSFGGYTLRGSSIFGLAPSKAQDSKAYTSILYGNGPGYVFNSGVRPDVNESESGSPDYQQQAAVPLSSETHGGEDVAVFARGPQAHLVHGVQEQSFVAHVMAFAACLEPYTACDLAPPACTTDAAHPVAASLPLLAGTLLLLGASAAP
mIAP activ: mouse IAP activation | muIAP, CDP-Star luminescence, 30 min; stronger effect = higher value; 1 = vehicle-only enzyme signal, 0 = enzyme-free wells | activation factor at 10 µM | hit rate 0.24% among 330,000 | AID 2805;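 active means activation factor of at least 2 at 20 µM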
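System: mouse IAP enzyme. Reagent: CDP-Star chemiluminescent phosphatase substrate. Benchmarks: DMSO wells, no-enzyme wells. Times: 30 min enzyme-substrate-compound incubation at room temperature. Detection: luminescence from enzymatic CDP-Star hydrolysis. Doses: test compounds delivered from DMSO solution.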
mIAP inh: blocks mouse intestinal alkaline phosphatase. AID 2806. purified mouse IAP, CDP-Star luminescence, 30 min. hit rate 0.2% among 330,000. inhibition, % at 10 µM;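 active means inhibition of at least 40% at 10 µM in the primary screen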
bIAP act: intestinal alkaline phosphatase (bovine) activation | purified bovine IAP, CDP-star luminescence, 30 min; stronger effect = higher value; fold of DMSO-control signal, blank-subtracted | activation factor at 20 µM | hit rate 0.17% among 200,000 | AID 1016;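 active means activation factor of 2 or more at 20 µM, a signal rise over negative controls twice the positive control's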
bIAP inh: blocks bovine intestinal alkaline phosphatase activity. 190,000 tested, under 10 active. AID 1019. purified bovine IAP, CDP-star luminescence, 30 min. inhibition, % at 20 µM;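 active means over 50% inhibition of intestinal alkaline phosphatase at 20 µM in the single-dose screen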
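Assay system – bovine IAP enzyme · Quantity – bovine IAP at 1/65,000,000 final dilution · Detection – CDP-star luminescence signal · Times – 30 min reaction at room temperature · Also added – CDP-star substrate at 30 µM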
hIAP block: human IAP inhibition | purified IAP, CDP-Star luminescence, 30 min | inhibition, % at 10 µM | hit rate 0.12% among 330,000 | AID 2544;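 active means inhibition reaching a set limit with compound at 10 µM in the primary screen, cut at about 35% in these data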
hIAP act conf: human IAP activation confirmation; AID 434926; hit rate 10% among 880; shares compounds with hIAP activ; purified IAP, CDP-Star luminescence, 30 min; stronger effect = lower value; activation (%Activity, negative = activation), % at 8.3 µM;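 active means at least twofold enzyme activation in any of six single-dose repeats, which the averaged readout prints as negative percent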
Each line names hits and unclear results; the compound was inactive in the other large screens (follow-up assays come after a bar, where shown). Hits are enriched below; roughly 0.79% of the tested compounds scored in any of these assays.

COc1ccc(CC(=O)NNC2=Nc3cccc4cccc2c34)cc1	hIAP activ 2.2 (no result: bIAP act, bIAP inh) | hIAP act conf inactive
O=[N+]([O-])c1ccc(O)c(/C=N/n2cnc3ccccc32)c1	none
O=C(CSc1nc2ccccc2c(=O)n1Cc1ccco1)NCc1ccco1	none
C/C(CC(=O)Nc1ccc(Cl)cn1)=N\NC(=O)Cc1cccs1	none (no result: bIAP act, bIAP inh)
Cc1cc(C)cc(C(=O)Nc2ccc(N3CCCC3)cc2)c1	none
O=C(NCC(F)(F)F)Nc1cccnc1	hIAP block 54 | hIAP act conf inactive
Cc1cc(C)nc(Nc2n[nH]c(COc3ccccc3)n2)n1	none
CC(=O)c1ccc(N(C(=O)Cn2nnc(-c3ccccc3)n2)C(C(=O)NC2CCCCC2)c2ccccn2)cc1 (configuration not stated)	none
NS(=O)(=O)c1ccc(-c2ccc(C=O)o2)cc1	none
COc1ccc(S(=O)(=O)N2CCN(CC(=O)c3ccc(O)c(O)c3)CC2)cc1	hIAP block 39 (no result: bIAP act, bIAP inh) | hIAP act conf inactive
CC1CCCN(S(=O)(=O)c2ccc3c(c2)CCN3C(=O)C2CCC2)C1 (configuration not stated)	hIAP activ 50 | hIAP act conf inactive
CCn1c(CNC(=O)c2cccc(C)c2)nnc1SCC(=O)Nc1nnc(C)s1	none (no result: bIAP act, bIAP inh)
CCOC(=O)c1cc(NC(=O)Nc2ccccn2)c(C)nc1C	none
COc1ccc(NC(=O)Nc2ccc3c(c2)N(C)C(=O)CS3)cc1Cl	none
CC(=O)NC(CC(=O)OCc1ccc([N+](=O)[O-])cc1)c1ccccc1 (configuration not stated)	none (no result: bIAP act, bIAP inh)
COc1ccc(NC(=S)NCCC(c2ccccc2)c2ccccc2)c(OC)c1	none
CCCCNC(=S)Nc1ccc(Cl)cc1	none
NC1=NN=C(N2N=C(c3ccco3)CC2(O)C(F)(F)F)n2ncnc2C1 (configuration not stated)	hIAP activ 2.5 | hIAP act conf inactive
Cc1[nH]n(-c2nc(-c3ccccc3)cc(=O)[nH]2)c(=O)c1CCO	hIAP block 62 | hIAP act conf inactive
COc1ccc(C(=O)N=C2CCC(C#N)=C3c4cc(OC)c(OC)cc4CCN23)cc1	hIAP activ 2.1 | hIAP act conf inactive
CCc1ccc(NC(=O)C2CCN(S(=O)(=O)c3c(C)[nH]c(=O)[nH]c3=O)CC2)cc1	hIAP activ 2.5 | hIAP act conf inactive
COc1ccccc1NC(=S)NCc1ccccc1	none (no result: bIAP act, bIAP inh)
CC(=O)c1ccc(S(=O)(=O)N2CCN(C(=O)CSc3ccc(F)cc3)CC2)cc1	none (no result: bIAP act, bIAP inh)
CC(=O)NC1C(=O)Nc2c(C)cc(C)cc21 (configuration not stated)	none
Cc1cccc(SCc2noc(C(=O)NCC3CCCO3)c2C(=O)O)c1 (configuration not stated)	hIAP block 35 | hIAP act conf -213
COc1cccc(-c2nc(=S)c3c(n2CCCO)CCCC3)c1	hIAP activ 2.4 | hIAP act conf inactive
Cc1nc2c3ccccc3nc(NNC(=O)CCC(=O)N3CCN(c4ccc(F)cc4)CC3)n2n1	none (no result: bIAP act, bIAP inh)
CC(C)Oc1cccc(C(=O)Nc2ncn[nH]2)c1	hIAP activ 2.2 (no result: bIAP act, bIAP inh) | hIAP act conf inactive
CCOC(=O)c1c(C)[nH]c(C(=O)N/N=C/c2cc([N+](=O)[O-])ccc2O)c1C	hIAP activ 2.1 (no result: bIAP act, bIAP inh) | hIAP act conf inactive
COc1ccc(N2CCN(C(=O)CSc3nnc4c5cc(C)ccc5n(C)c4n3)CC2)cc1	hIAP activ 2.6 | hIAP act conf inactive
O=C(CNC(=O)c1ccc(Br)o1)NCc1ccc(Cl)cc1	none (no result: bIAP act, bIAP inh)
CCOc1cc(/C=C2/C(=O)ON=C2C)cc(Br)c1O	hIAP block 38 (no result: bIAP act, bIAP inh) | hIAP act conf inactive
CCOC(=O)c1ccc(NC(=O)c2nc[nH]c2C(=O)N[C@@H](CC(C)C)C(=O)OC(C)(C)C)cc1	hIAP activ 2 (no result: bIAP act, bIAP inh) | hIAP act conf inactive
O=C(CCNS(=O)(=O)c1ccccc1C(F)(F)F)NNC(=O)c1csc(N2CCOCC2)n1	hIAP activ 2.1 (no result: bIAP act, bIAP inh) | hIAP act conf inactive
CC1=C/C(=C\C=C(C#N)C#N)N(C)c2ccccc21	hIAP block 36 (no result: bIAP act, bIAP inh) | hIAP act conf inactive
COc1cccc(NC(=O)CN2CCN(C(=O)c3ccco3)CC2)c1	none (no result: bIAP act, bIAP inh)
CCOC(=O)/C(=N/Nc1ccccc1)c1csc(Nc2ccccc2)n1	none
CC(=O)Nc1ccc(NC(=O)Nc2ccc3c(c2)N(C)C(=O)CS3)cc1	none
COC(=O)C(C)NC(=S)N1CCN(c2c(F)cc3c(=O)c(C(=O)O)cn(C4CC4)c3c2OC)CC1C (configuration not stated)	none (no result: bIAP act, bIAP inh)
O=C(NC(=S)NCc1ccccc1)c1cccs1	hIAP block 40 (no result: bIAP act, bIAP inh) | hIAP act conf inactive
COc1ccc(NC(=O)N/C=C/c2ccc(Cl)cc2)cc1	none
NC(=S)NNC(=O)COc1ccccc1O	hIAP activ 2.1 (no result: bIAP act, bIAP inh) | hIAP act conf inactive
NCCNc1ccc(C(=O)N2c3ccccc3Sc3ccccc32)cc1[N+](=O)[O-]	hIAP activ 3.5 (no result: bIAP act, bIAP inh) | hIAP act conf inactive
CCOCCCNC(=O)CCC(=O)NNc1nc2ccccc2c2nc(C)nn12	hIAP activ 3.1 | hIAP act conf inactive
Cc1nc2c3cnn(-c4ccc(C)c(C)c4)c3ncn2n1	hIAP block 74 | hIAP act conf inactive
COc1ccc(C(=O)NCC(=O)NCC(c2ccco2)N(C)C)cc1OC (configuration not stated)	hIAP block 44 | hIAP act conf inactive
CC(C)(C)N/N=C/c1c(O)n(-c2ccc(Cl)cn2)c(=O)c2ccccc12	hIAP activ 2 | hIAP act conf -93
Cc1ccc(-n2ncc3c(=O)n(CC(N)=O)cnc32)cc1C	none (no result: bIAP act, bIAP inh)
Cc1cc(=O)[nH]c(-n2[nH]c3c(c2=O)CCCC3)n1	hIAP activ 2.3 | hIAP act conf inactive
Cc1ccc(-n2ncc3c(NNC(=O)c4ccco4)ncnc32)cc1Cl	hIAP activ 2.9 (no result: bIAP act, bIAP inh) | hIAP act conf inactive
COc1ccccc1C(=O)NNC(=O)c1csc(N2CCOCC2)n1	hIAP activ 2 (no result: bIAP act, bIAP inh) | hIAP act conf inactive
CC(=O)Nc1ccc(S(=O)(=O)NCC(=O)NNC(=O)c2csc(N3CCOCC3)n2)cc1	hIAP activ 2.1 (no result: bIAP act, bIAP inh) | hIAP act conf inactive
Cc1cc(=O)[nH]c(SCc2cccc3cccnc23)n1	none
O=C(Nc1ccc(F)cc1)c1ccc2snnc2c1	hIAP block 35 (no result: bIAP act, bIAP inh) | hIAP act conf inactive
O=C(COc1ccc([N+](=O)[O-])cc1Cl)NCCN1C(=O)CSC1=O	none (no result: bIAP act, bIAP inh)
NS(=O)(=O)c1ccc(CCNc2ncnc3c2c(-c2ccccc2)cn3-c2ccc(F)cc2)cc1	none
CC(C)COc1ccc(C(=O)Nc2ncn[nH]2)cc1	none (no result: bIAP act, bIAP inh)

Screening results: PubChem, Sanford-Burnham Center for Chemical Genomics
